Measurements gathered from unrelated publications.
Protocols differ between the studies behind these lines.
Cell line: Vero
Read-out: cell growth or viability

SMILES	method	time	IC50 [µM]
C#Cc1cccc(Nc2ncnc3cc(OCCOC)c(OCCOC)cc23)c1	MTT	72 h	67
CCOC(=O)c1ccc(NC(=O)Cn2c(=O)c3cc(I)ccc3n(Cc3ccccc3)c2=O)cc1	–	–	49.1
Clc1ccc(-c2nnc(Nc3ccc(C4=NNC(c5ccccc5)C4)cc3)c3ccccc23)cc1 (stereo not drawn)	–	–	4.75
COc1cc(NC(=O)C2=C(C)NC(C)=C(C(=O)Nc3cc(OC)c(Cl)cc3OC)C2c2ccc(Cl)cc2)c(OC)cc1Cl	MTT	–	27.4
O=C(Cn1c(=O)c2cc(I)ccc2n(Cc2ccccc2)c1=O)Nc1ccc(-c2nnc(S)o2)cc1	–	–	43.8
COc1cc(NC(=O)C2=C(C)NC(C)=C(C(=O)Nc3cc(OC)c(Cl)cc3OC)C2c2ccco2)c(OC)cc1Cl	MTT	–	69.8
Clc1ccc(-c2nnc(Nc3ccc(C4=NNC(c5ccc(Cl)cc5)C4)cc3)c3ccccc23)cc1 (stereo not drawn)	–	–	4.25
COc1ccc(NC(=O)C2=C(C)NC(C)=C(C(=O)Nc3cc(OC)c(Cl)cc3OC)C2c2ccco2)c(OC)c1 (stereo not drawn)	MTT	–	68.1
S=c1nc(-c2ccc(Nc3nnc(-c4ccc(Cl)cc4)c4ccccc34)cc2)cc(-c2ccc(Cl)cc2)[nH]1	–	–	3.15
Cc1cc(C)n(-c2ccc(NC(=O)Cn3c(=O)c4cc(I)ccc4n(Cc4ccccc4)c3=O)cc2)n1	–	–	45.5
OC(Cn1cncn1)(Cn1cncn1)c1ccc(F)cc1F	MTT	24 h	173
CNC(=O)c1ccc(NC(=O)Cn2c(=O)c3cc(I)ccc3n(Cc3ccccc3)c2=O)cc1	–	–	46.9
O=C(CN1C(=O)SC(=Cc2ccc(Cl)cc2Cl)C1=O)Nc1ccc(C(=O)NNC(=O)c2ccccc2)cc1	MTS	–	3.97
C=CC(=O)Nc1cc(Nc2nccc(-c3cn(C)c4ccccc34)n2)c(OC)cc1N(C)CCN(C)C	MTT	72 h	181
COc1cc(NC(=O)C2=C(C)NC(C)=C(C(=O)Nc3cc(OC)c(Cl)cc3OC)C2c2cccc(Cl)c2)c(OC)cc1Cl	MTT	–	28.4
CN(C)C/C=C/C(=O)Nc1cc2c(Nc3ccc(F)c(Cl)c3)ncnc2cc1O[C@H]1CCOC1	MTT	72 h	110
CS(=O)(=O)CCNCc1ccc(-c2ccc3ncnc(Nc4ccc(OCc5cccc(F)c5)c(Cl)c4)c3c2)o1	MTT	–	17.5
O=c1nc(-c2ccc(Nc3nnc(-c4ccc(Cl)cc4)c4ccccc34)cc2)cc(-c2ccccc2)[nH]1	–	–	4
